The results in this text go back to PubChem BioAssay.

Test [1] in a line: inhibitors of TNFa-induced NFkB p65 translocation, primary screen, imaging, HUVEC, MLSMR starter and 10KST1 sets (AID 438;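 active = inhibition above 20% together with a positive visual image hit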;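 also: compound added about 3h40 before a 20 min TNFalpha stimulation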;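 as to inhibition: signal is the nuclear over cytoplasmic p65 intensity ratio per well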). As to conditions: HUVEC TNFa-induced p65 nuclear translocation; cell count: measured here: nuclei count (cytotoxicity indicator), at 2.08 µM; inhibition: at 2 µM, stronger effect = higher value, 0% TNFa-plus-vehicle, 100% no-TNFa wells.
Test [2] is described as follows: inhibitors of mutant huntingtin aggregation, primary screen, imaging, exon1htt(103Q)mCFP cells, high-content imaging (AID 483;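 active = visual image review flags a hit and inhibition of aggregation exceeds 20%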;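 also: compound exposure lasted 3 days before fixation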;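 as to nuclei count: percent of the per-plate median nuclei count of sample wells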). As to conditions: exon1htt(103Q)mCFP cell line, aggregate imaging, at 2 µM; inhibition of aggregation: stronger effect = higher value; nuclei count: measured here: cell count, toxicity.
The nature of test [3]: inhibitors of E-selectin induction by TNFa, primary screen, imaging, HUVEC, immunofluorescence, MLSMR starter and 10KST1 sets (AID 487;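 active = visually confirmed hit in the image check and inhibition above 20%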;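 as to inhibition: signal is fraction of cell area covered by stained E-selectin grains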;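 as to nuclei count: 100% = median nuclei count of all wells on the same plate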). As to conditions: HUVEC TNFalpha-induced E-selectin immunofluorescence imaging, at 2 µM; inhibition: stronger effect = higher value; nuclei count: measured here: cell number, toxicity.
Test [4] has as its target Voltage-gated potassium channel subunit beta-2 (Rattus norvegicus) (UniProt P62483). As to the kind of experiment: KvBeta enzyme negative modulators, primary screen, biochemical, NADPH fluorescence (AID 622;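 active = fluorescence slope higher than the sample average by over 3 SD, cut at about -0.22 in these data, passing the limit was not always enough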;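 also: slope of raw intensity against log time taken from 70 to 1610 s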). The note with it: recombinant KvBeta, 4-cyanobenzaldehyde reduction, at 10 µM, stronger effect = higher value.
For test [5] the target is unchanged. Description: KvBeta positive modulators, primary screen, biochemical, NADPH fluorescence (AID 623;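 active = NADPH fluorescence slope more negative than the mean of all samples by about 3 SD, 99.7% confidence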;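 also: fluorescence intensity change per second fitted from 20 to 320 s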). As to conditions: Recombinant KvBeta, NADPH fluorescence decrease slope, 10 min; at 10 µM; stronger effect = lower value.
Test [6] deals with Muscarinic acetylcholine receptor M4 (Homo sapiens) (UniProt P08173). As to the kind of experiment: compounds altering M4/GIRK thallium flux, either direction, primary screen, M4 allosteric agonist project, cell-based, HEK293 M4/GIRK, BTC-AM (AID 625;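 active = fluorescence slope after compound addition differing from the mean of all tested samples at 99.7% confidence, mostly higher but some lower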;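 also: thallium influx through GIRK channels coupled to M4 in HEK293 cells with BTC-AM dye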). As to conditions: at 10 µM, actives lie on both sides. Summed up:
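Material – HEK293 cells with M4 receptor and GIRK channels · Buffer or medium – pH 7.3 thallium assay buffer · Doses – one dose, 10 µM final · Timing – cells overnight at 37 °C, BTC-AM loading 1 h, reads 2 min total · Measured by – kinetic fluorescence with BTC-AM dye · Controls – carbachol and DMSO controls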

The nature of test [7]: inhibitors of Sendai virus-induced IRF3 signaling, primary screen, TLR/RLR signaling modifier project, cell-based, Sendai virus stimulus, luciferase, 10K MLSCN set (AID 602276).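 Also: firefly luciferase from ISG56 promoter only with Renilla not read in this screen; 0% = Sendai virus plus DMSO and 100% = medium plus DMSO without virus.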 The note with it: HEK293 RL24 IRF3 luciferase reporter, at 10 µM, stronger effect = higher value. (In general: In a reporter assay the amount or activity of a reporter protein is the signal.)
Test [8] can be described thus: inhibitors of poly I:C-induced TLR3 signaling, primary screen, cell-based, poly I:C stimulus, luciferase, 10K MLSCN set (AID 602277;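 active = inhibition of the reporter signal at or above 50%; inactive = inhibition below 50%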). As to conditions: HEK293-TLR3 RL24 IRF3 luciferase reporter, at 10 µM, stronger effect = higher value.
In test [9] the target is Alpha-2C adrenergic receptor (Homo sapiens) (UniProt P18825). Description: modulators of alpha2C/GIRK thallium flux, primary screen, cell-based, HEK293 alpha2C/GIRK1/2 (AID 624;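 active = fluorescence slope after compound addition differing from the mean of all screened samples at 99.7% confidence, in either direction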;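 also: slope of fluorescence ratio to pre-addition baseline per second over 15 to 24 s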). As to conditions: thallium flux BTC fluorescence, at 10 µM, actives lie on both sides.
Sequence of Alpha-2C adrenergic receptor (Homo sapiens) (P18825 whole entry, looked up): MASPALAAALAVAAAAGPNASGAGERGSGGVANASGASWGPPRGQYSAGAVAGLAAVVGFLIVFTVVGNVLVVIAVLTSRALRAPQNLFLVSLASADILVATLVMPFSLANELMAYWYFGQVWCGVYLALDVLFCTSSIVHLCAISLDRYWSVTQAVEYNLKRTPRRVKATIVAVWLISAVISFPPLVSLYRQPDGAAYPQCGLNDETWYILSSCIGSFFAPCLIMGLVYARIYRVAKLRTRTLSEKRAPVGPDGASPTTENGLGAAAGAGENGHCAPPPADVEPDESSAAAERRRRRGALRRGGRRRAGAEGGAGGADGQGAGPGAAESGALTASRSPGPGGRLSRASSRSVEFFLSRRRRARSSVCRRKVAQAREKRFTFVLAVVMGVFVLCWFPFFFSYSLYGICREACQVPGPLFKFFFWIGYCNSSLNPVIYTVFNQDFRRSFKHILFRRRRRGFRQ
Test [10] in a line: inhibitors of larval lipid processing in zebrafish, primary screen, whole organism, PED6 fluorescence, gall bladder and intestine (AID 686;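 active = a full or partial loss of lipid-probe fluorescence in the fish gall bladder, intestine or both, judged by eye; inactive = no fluorescence loss, or compound toxic to the fish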;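 also: larvae 5 to 7 days old with five fish per well; signal comes from phospholipase A2 cleavage of quenched PED6 carried via bile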). The note with it: Zebrafish larvae PED6 lipid processing, fluorescence scoring; screened at 20 µM (by protocol). Summed up: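 system = live zebrafish larvae aged 5-7 days, whole organism | probe or stimulus = ingested quenched lipid PED6 at 100 nM | doses = 20 µM single dose | timing = overnight exposure | detection = fluorescence microscopy with visual scoring of gall bladder and intestine | read-out = visual per-well fluorescence inhibition score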

Calls of active or inactive are those of the source.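 The calls were made as follows, unless noted: active = inhibition at or above 50% at 10 µM; inactive = inhibition below 50%.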

Sequence of Voltage-gated potassium channel subunit beta-2 (Rattus norvegicus) (P62483 whole entry, looked up): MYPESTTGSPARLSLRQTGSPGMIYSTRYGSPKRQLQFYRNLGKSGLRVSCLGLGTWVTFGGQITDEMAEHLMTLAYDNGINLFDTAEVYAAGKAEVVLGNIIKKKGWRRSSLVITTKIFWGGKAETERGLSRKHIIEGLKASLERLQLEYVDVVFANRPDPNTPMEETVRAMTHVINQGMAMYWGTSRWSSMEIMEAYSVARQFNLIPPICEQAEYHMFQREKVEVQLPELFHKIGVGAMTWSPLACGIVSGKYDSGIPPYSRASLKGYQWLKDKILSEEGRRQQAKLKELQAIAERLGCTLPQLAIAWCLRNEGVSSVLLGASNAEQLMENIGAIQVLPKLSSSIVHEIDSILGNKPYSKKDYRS
Sequence of Muscarinic acetylcholine receptor M4 (Homo sapiens) (P08173 whole entry, looked up): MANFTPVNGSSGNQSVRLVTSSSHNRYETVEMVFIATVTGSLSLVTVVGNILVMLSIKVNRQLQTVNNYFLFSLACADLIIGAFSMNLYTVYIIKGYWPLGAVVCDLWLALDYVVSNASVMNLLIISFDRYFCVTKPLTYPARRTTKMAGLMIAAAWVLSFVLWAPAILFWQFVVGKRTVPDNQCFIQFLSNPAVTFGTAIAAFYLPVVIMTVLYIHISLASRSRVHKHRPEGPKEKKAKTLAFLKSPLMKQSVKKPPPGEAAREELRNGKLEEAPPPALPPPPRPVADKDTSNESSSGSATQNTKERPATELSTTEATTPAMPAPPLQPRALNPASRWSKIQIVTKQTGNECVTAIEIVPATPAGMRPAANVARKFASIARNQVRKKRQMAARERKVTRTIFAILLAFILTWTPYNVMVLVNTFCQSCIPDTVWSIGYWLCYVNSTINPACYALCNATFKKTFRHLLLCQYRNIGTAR

Turning to `CCCC(=O)Nc1ccc(NC(=O)c2cccs2)cn1`, the cell count in test [1] stood at 425. Moreover, the inhibition in test [1] was 6.7% (inactive); in test [3], -445% (inactive); in test [7], -12.8% (inactive); in test [8] it was -57.7% (inactive). Further, the inhibition of aggregation in test [2] was 10.4% (inactive). Further, the figures for the nuclei count in [2] and in [3] were 106% and 140%, respectively. Moreover, the figures for the fluorescence slope in test [4] and in test [6] were -0.578 (inactive) and 0.00548 (inactive), respectively. In addition, the NADPH fluorescence slope in [5] was -3.4e-05 (inactive).
Take `O=C1c2ccccc2C(O)(Cc2ccccc2)N1Cc1ccco1` (stereo unspecified): in test [1], the cell count turned out to be 425. Further, the inhibition in test [1] is -2.9% (inactive); in test [3] it was -110% (inactive); in test [7], 8.83% (inactive); in [8], 21.9% (inactive). The inhibition of aggregation in test [2] was -10.1% (inactive). Also, the figures for the nuclei count in test [2] and in test [3] were 96.8% and 131%, respectively. Also, the fluorescence slope in [4] was -0.554 (inactive); in test [6], 0.00578 (inactive). Besides, the NADPH fluorescence slope in test [5] was -1.5e-05 (inactive).
With `Cc1nnc(SCC(=O)Nc2ccc3c4c(cccc24)CC3)n1C`, the cell count in [1] is 336. Moreover, the inhibition is 1.8% (inactive) in test [1], -41.4% (inactive) in [3], 15.8% (inactive) in test [7] and 5.58% (inactive) in test [8]. The inhibition of aggregation in [2] is -11.5% (inactive). Also, the nuclei count amounted to 97.3% in test [2] and 108% in test [3]. The results for the fluorescence slope in test [4] and in test [6] were -0.24 (inactive) and 0.00568 (inactive), respectively. Also, in test [5], the NADPH fluorescence slope was -4.5e-05 (inactive).
As for `COc1cccc(CNC(=O)C2CCN(c3cnccn3)CC2)c1`, the cell count in test [1] turned out to be 399. The inhibition is -8.4% (inactive) in test [1], -82.7% (inactive) in test [3], 18.8% (inactive) in [7] and 18.1% (inactive) in [8]. Also, the inhibition of aggregation in test [2] is 17.9% (inactive). Moreover, the nuclei count in [2] is 98.8%; in test [3] it was 86.8%. Further, the fluorescence slope in test [4] is -0.548 (inactive); in test [6] it was 0.00424 (inactive). Besides, the NADPH fluorescence slope in test [5] was 5.8e-06 (inactive).
For `CC(C)=CC(=O)OCC(=O)NC(=O)NC(C)(C)C`, in [1], the cell count amounted to 220. Further, the inhibition was 13.1% (inactive) in test [1], 3.9% (inactive) in test [3], -2.29% (inactive) in test [7] and 9.61% (inactive) in test [8]. In addition, the inhibition of aggregation in test [2] is 14.1% (inactive). For the same compound, the nuclei count in [2] is 97.7%; in [3], 98.5%. In addition, the fluorescence slope in test [4] was -0.591 (inactive); in [6], 0.00792 (inactive). In test [5], the NADPH fluorescence slope was -1.3e-05 (inactive).
On to `COc1cc(-c2nc(-c3ccncc3)no2)cc(OC)c1OC`, for which the cell count in test [1] amounted to 491. In addition, the inhibition in test [1] was -1.1% (inactive); in test [3] it was 58.4% (inactive); in test [7], 4.77% (inactive); in [8], -3.43% (inactive). The inhibition of aggregation in [2] is -1.8% (inactive). In addition, the values for the nuclei count in test [2] and in test [3] were 88.9% and 50.2%, respectively. Also, in [4], the fluorescence slope is -0.341 (inactive). Further, in test [5], the NADPH fluorescence slope is -3.8e-05 (inactive). Further, the slope in test [9] is 0.00475 (inactive). For the same compound, the result in test [10] was inactive.
For `COc1ccccc1-n1c(SCC(N)=O)nnc1-c1ccccc1`, the cell count in test [1] was 737. For the same compound, the inhibition in test [1] was 19.3% (inactive); in test [3], -0.4% (inactive); in test [7], 13.3% (inactive); in test [8], 23.1% (inactive). Further, the inhibition of aggregation in [2] was -24.2% (inactive). Further, the nuclei count in test [2] is 106%; in test [3], 80.6%. Besides, the fluorescence slope was -0.484 (inactive) in [4] and 0.00627 (inactive) in test [6]. Further, in test [5], the NADPH fluorescence slope was -3.5e-05 (inactive).
Turning to `COCCNc1nc(C(C)(C)C)nc2c1nnn2Cc1ccccc1Cl`, the cell count in test [1] was determined as 419. Also, the inhibition in test [1] was 15.8% (inactive); in test [3], 14.6% (inactive); in [7] it was -0.805% (inactive); in test [8], 56% (active). In addition, in test [2], the inhibition of aggregation is 1% (inactive). Moreover, the nuclei count in test [2] came out at 106%; in [3], 111%. Moreover, the fluorescence slope in [4] was -0.462 (inactive); in [6], 0.00616 (inactive). Also, the NADPH fluorescence slope in [5] is -1.9e-06 (inactive).
In the case of `COC(=O)c1cc(-c2c(C)nn(-c3ccccc3)c2C)n[nH]1`, the cell count in [1] is 391. The inhibition in test [1] is 1.1% (inactive); in test [3], 8.5% (inactive); in test [7] it was -13.2% (inactive); in test [8] it was -66.7% (inactive). For the same compound, the inhibition of aggregation in [2] was -8.1% (inactive). Further, the figures for the nuclei count in test [2] and in [3] were 111% and 95.5%, respectively. In addition, the fluorescence slope was -0.447 (inactive) in test [4] and 0.00494 (inactive) in test [6]. Further, the NADPH fluorescence slope in test [5] is 2.5e-05 (inactive).
Consider `Cc1nc2ccc(F)cc2cc1C(=O)NCC1CCCO1` (stereo unspecified), for which, in [1], the cell count is 421. Besides, the inhibition in test [1] is -8.7% (inactive); in test [3], -34.7% (inactive); in test [7], 17.3% (inactive); in test [8], 27.4% (inactive). For the same compound, the inhibition of aggregation in test [2] was 7.6% (inactive). For the same compound, the nuclei count was 96.4% in test [2] and 115% in test [3]. Further, in test [4], the fluorescence slope was -0.432 (inactive). The NADPH fluorescence slope in [5] is -4.9e-05 (inactive). The slope in [9] is 0.00492 (inactive). Besides, the compound was called inactive in test [10].
Turning to `COc1cc2[nH]c(=O)n(CCCCCC(=O)N3CCN(c4ccccn4)CC3)c(=O)c2cc1OC`, in [1], the cell count worked out at 195. In addition, the inhibition in test [1] was 17.8% (inactive); in test [3], 28.9% (inactive); in [7], 19.6% (inactive); in [8], -1.9% (inactive). The inhibition of aggregation in [2] was 6% (inactive). The nuclei count in test [2] was found to be 100%; in test [3], 92.1%. The fluorescence slope in [4] is -0.216 (inactive); in test [6], 0.00687 (inactive). Also, in test [5], the NADPH fluorescence slope is -2.4e-05 (inactive).
`Cc1nc2ccccc2c(=O)n1/N=C/c1ccncc1`: the cell count in test [1] was 644. The inhibition was -6.3% (inactive) in test [1], -2.9% (inactive) in [3], -4.49% (inactive) in [7] and 4.48% (inactive) in [8]. Besides, the inhibition of aggregation in [2] was -10.1% (inactive). Also, the nuclei count is 109% in test [2] and 92.1% in [3]. Besides, the fluorescence slope in test [4] is -0.526 (inactive); in [6] it was 0.00441 (inactive). Further, the NADPH fluorescence slope in test [5] is -3.4e-05 (inactive).
As to `Cc1cc(=O)n(CC(C)C)c(O)c1C#N`, in test [1], the cell count worked out at 432. Besides, the inhibition was 1.5% (inactive) in test [1], -11.8% (inactive) in test [3], 13% (inactive) in test [7] and -7.21% (inactive) in test [8]. The inhibition of aggregation in [2] is 9.1% (inactive). The nuclei count came to 94.3% in [2] and 109% in test [3]. Further, the fluorescence slope is -0.581 (inactive) in test [4] and 0.00407 (inactive) in test [6]. In test [5], the NADPH fluorescence slope was -3.7e-05 (inactive).
Turning to `CC(C)Oc1ccc(-c2nn(-c3ccccc3)cc2/C=c2\sc3ncnn3c2=O)cc1`, the cell count in [1] worked out at 335. Besides, the inhibition in test [1] was -4.6% (inactive); in [3] it was -335% (inactive); in test [7] it was -16.4% (inactive); in [8], -14.6% (inactive). The inhibition of aggregation in test [2] is 5.1% (inactive). In addition, the nuclei count was determined as 88.3% in test [2] and 114% in test [3]. Further, the fluorescence slope in test [4] is -0.279 (inactive); in test [6] it was 0.00832 (inactive). For the same compound, the NADPH fluorescence slope in test [5] was 1e-05 (inactive).

In general, inhibition refers to the drop in the measured response relative to a control, in per cent.
